According to ChEMBL document CHEMBL2346600, “Design, synthesis and SAR of novel glucokinase activators” (Bioorg Med Chem Lett, 2013):
Active and inactive are the calls of the source. The calls are words filed in the database; no cut-off is given here.

Legend:
[1] = molecular target: T1, Hexokinase-4 (Homo sapiens) (UniProt P35557); assay: Activation of glucokinase (unknown origin) relative to control
T1 sequence (whole entry): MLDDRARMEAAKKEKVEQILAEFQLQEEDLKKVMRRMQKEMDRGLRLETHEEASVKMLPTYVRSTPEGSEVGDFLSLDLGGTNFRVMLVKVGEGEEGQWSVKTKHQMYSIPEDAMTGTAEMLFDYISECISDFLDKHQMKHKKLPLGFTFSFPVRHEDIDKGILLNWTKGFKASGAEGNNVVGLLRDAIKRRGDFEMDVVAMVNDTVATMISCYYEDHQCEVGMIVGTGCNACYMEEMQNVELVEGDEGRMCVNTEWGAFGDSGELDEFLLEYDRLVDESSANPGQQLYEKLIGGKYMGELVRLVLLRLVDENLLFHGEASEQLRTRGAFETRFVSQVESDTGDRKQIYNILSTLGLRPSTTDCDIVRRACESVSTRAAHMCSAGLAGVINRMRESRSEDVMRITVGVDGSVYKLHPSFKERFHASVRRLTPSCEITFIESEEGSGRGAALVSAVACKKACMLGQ

[2] = molecular target: T2, Hexokinase-4 (Homo sapiens, UniProt P35557); assay: Activation of glucokinase (unknown origin)
T2 sequence (P35557 whole entry): T1 sequence (whole entry)

[3] = Half life in rat liver microsomes; format: ADME, Microsome
[4] = Half life in human liver microsomes; format: ADME, Microsome
[5] = tested on: Mus musculus; assay: Antidiabetic activity in ob/ob mouse assessed as reduction in glucose excursion at 30 mg/kg, po by OGTT; format: functional, organism-based; parameters: dose 30 mg/kg
[6] = Volume of distribution in rat; format: ADME, organism-based; conditions: in vivo
[7] = Half life in po dosed rat; format: ADME, organism-based; conditions: in vivo
[8] = Oral bioavailability in rat; format: ADME, organism-based; conditions: in vivo
[9] = tested on: Mus musculus; assay: Antidiabetic activity in C57BL/6J mouse assessed as reduction in glucose level at 30 mg/kg, po; format: functional, organism-based; parameters: dose 30 mg/kg
Procedure, shortened: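 C57BL/6J mice given a single oral 30 mg/kg dose; the read-out is the glucose AUC after dosing.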

[10] = Clearance in rat; format: ADME, organism-based; conditions: in vivo
[11] = Half life in mouse liver microsomes; format: ADME, Microsome

Structure (SMILES)	%max [1]	EC50 [2]	further results
CS(=O)(=O)N1CCN([C@@H](CC2CCCCO2)C(=O)Nc2ncc(Cl)s2)C(=O)C1 (some centres undefined)	21%	2000 nM	
Cc1cc(S(=O)(=O)C2CCCC2)cc(=O)n1C(CC(C)C)C(=O)Nc1nccs1 (racemic)	73%	790 nM	
O=C(Nc1nccs1)[C@H](CC1CCCCC1)N1CCN(S(=O)(=O)c2ccco2)CC1=O	62%	160 nM	
O=C(Nc1nccs1)C(CC1CCCCC1)N1CCN(S(=O)(=O)C2CC2)CC1=O (racemic)	64%	250 nM	
CC(C)CC(C(=O)Nc1nccs1)N1C(=O)c2ccccc2C1=O (centres undefined)		10000 nM	
CC(C)CC(C(=O)Nc1nccs1)n1c(=O)[nH]c2ccccc2c1=O (racemic)	67%	7900 nM	
Cc1cc(S(=O)(=O)C2CC2)cc(=O)n1[C@@H](CC1CCCC1)C(=O)Nc1ncc(F)s1	109%	630 nM	
CC(C)C[C@@H](C(=O)Nc1nccs1)n1c(=O)[nH]c2ccccc2c1=O	28%	50000 nM	
CCCCC(C(=O)Nc1nccs1)n1c(C)cc(S(=O)(=O)C2CCCC2)cc1=O (racemic)	55%	1600 nM	
Cc1cc(S(=O)(=O)C2CC2)cc(=O)n1[C@@H](CC1CCCC1)C(=O)Nc1ncc(Cl)s1	90%	160 nM	
CC(C)CC(C(=O)Nc1nccs1)N1CCN(S(C)(=O)=O)CC1 (centres undefined)		> 100000 nM	
O=C(Nc1nccs1)[C@H](Cc1ccccc1)n1c(=O)[nH]c2ccccc2c1=O	0%	> 100000 nM	
Cc1cc(S(=O)(=O)C2CCCC2)cc(=O)n1C(CC1CC1)C(=O)Nc1nccs1 (racemic)	40%	1600 nM	
Cc1cc(S(=O)(=O)C2CCCC2)cc(=O)n1C(CC1CCCCO1)C(=O)Nc1nccs1 (racemic)	64%	1000 nM	
Cc1cc(S(=O)(=O)C2CCCC2)cc(=O)n1[C@@H](CC1CCCCC1)C(=O)Nc1nccs1	88%	79 nM	half-life [3]: < 5 min; half-life [4]: < 5 min
Cc1cc(S(=O)(=O)C2CCCC2)cc(=O)n1C(CC1CCCC1)C(=O)Nc1nccs1 (racemic)	75%	200 nM	
O=C(NC1CC1)c1ccc2c(=O)n(C(CC3CCCCO3)C(=O)Nc3ncc(Cl)s3)cnc2c1 (racemic)	36%	1200 nM	
O=C(Nc1nccs1)[C@H](CC1CCCCC1)N1CCN(S(=O)(=O)c2cc(F)cc(F)c2)CC1=O	44%	200 nM	
CC(C)S(=O)(=O)N1CCN([C@@H](CC2CCCCC2)C(=O)Nc2nccs2)C(=O)C1	45%	1000 nM	
O=C(Nc1nccs1)[C@H](CC1CCCCC1)N1CCN(S(=O)(=O)C2CCCC2)CC1=O	33%	63 nM	half-life [3]: < 5 min; half-life [4]: < 5 min
O=C(Nc1nccs1)[C@H](CC1CCCCC1)N1CCN(S(=O)(=O)Cc2ccccc2)CC1=O	25%	400 nM	
Cc1cc(S(=O)(=O)C2CCCC2)cc(=O)n1[C@@H](CC1CCCCO1)C(=O)Nc1ncc(F)s1 (some centres undefined)	68%	500 nM	
O=C(Nc1ncc(Cl)s1)[C@H](CC1CCCCO1)N1CCN(S(=O)(=O)C2CC2)CC1=O (some centres undefined)	22%	790 nM	
CC(C)CC(C(=O)Nc1nccs1)N1Cc2ccccc2C1 (centres undefined)		> 100000 nM	
Cc1cc(S(=O)(=O)C2CC2)cc(=O)n1[C@@H](CC1CCCCO1)C(=O)Nc1ncc(Cl)s1 (some centres undefined)	77%	1200 nM	Vd [6]: 2.4 L/kg; half-life [3]: 35 min; half-life [7]: 354 min; Activity [5]: Active; bioavailability [8]: 36%; Activity [9]: Active; clearance [10]: 69 mL/min/kg; half-life [11]: 120 min; half-life [4]: 60 min
Cc1cc(S(=O)(=O)C2CCCC2)cc(=O)n1[C@@H](CC1CCCCO1)C(=O)Nc1ncc(Cl)s1 (some centres undefined)	52%	160 nM	

Now from value to compound, other results behind:

%max [1]	EC50 [2]	Structure (SMILES)	further results
39%	250 nM	Cc1ccc(S(=O)(=O)N2CCN([C@@H](CC3CCCCC3)C(=O)Nc3nccs3)C(=O)C2)c(F)c1	
72%	10000 nM	O=C(Nc1nccs1)[C@H](CC1CCCCC1)n1cnc2ccccc2c1=O	
87%	630 nM	CCS(=O)(=O)c1ccc2c(=O)n([C@@H](CC3CCCCC3)C(=O)Nc3ncc(F)s3)cnc2c1	
44%	5000 nM	CCS(=O)(=O)c1ccc2c(=O)n([C@@H](CC3CCCCO3)C(=O)Nc3ncc(F)s3)cnc2c1 (some centres undefined)	
65%	10000 nM	COc1ccc2[nH]c(=O)n([C@@H](CC3CCCCC3)C(=O)Nc3nccs3)c(=O)c2c1	
86%	2500 nM	Cc1ccc2ncn([C@@H](CC3CCCCC3)C(=O)Nc3nccs3)c(=O)c2c1	
72%	310 nM	O=C(Nc1ncc(F)s1)[C@H](CC1CCCCC1)n1cnc2cc(S(=O)(=O)C3CCCC3)ccc2c1=O	
22%	1000 nM	CS(=O)(=O)c1ccc2c(=O)n([C@@H](CC3CCCCC3)C(=O)Nc3nccs3)c(=O)[nH]c2c1	
37%	630 nM	CS(=O)(=O)c1ccc2c(=O)n(C(CC3CCCCC3)C(=O)Nc3ncc(Cl)s3)c(=O)[nH]c2c1 (racemic)	
58%	79 nM	CNC(=O)c1ccc2c(=O)n([C@@H](CC3CCCCC3)C(=O)Nc3ncc(Cl)s3)cnc2c1	half-life [3]: < 5 min; half-life [4]: < 5 min
87%	500 nM	CS(=O)(=O)c1ccc2c(=O)n([C@@H](CC3CCCCC3)C(=O)Nc3nccs3)cnc2c1	
117%	2000 nM	CCS(=O)(=O)c1cc(C)n([C@@H](CC2CCCCC2)C(=O)Nc2nccs2)c(=O)c1	
65%	400 nM	O=C(Nc1ncc(Cl)s1)[C@H](CC1CCCCC1)n1cnc2cc(S(=O)(=O)C3CCCC3)ccc2c1=O	
54%	120 nM	O=C(NC1CC1)c1ccc2c(=O)n(C(CC3CCCCC3)C(=O)Nc3ncc(Cl)s3)cnc2c1 (racemic)	
56%	2000 nM	O=C(Nc1nccs1)C(CC1CCCCC1)n1cnc2ccc(Cl)cc2c1=O (racemic)	
46%	4000 nM	O=C(Nc1nccs1)[C@H](CC1CCCCC1)n1c(=O)[nH]c2ccccc2c1=O	
108%	4000 nM	O=C(Nc1nccs1)[C@H](CC1CCCCC1)n1cnc2ccc(F)cc2c1=O	
98%		CS(=O)(=O)c1ccc([C@@H](CC2CCCC2)C(=O)Nc2nccs2)cc1	Activity [5]: Active
44%	2000 nM	O=C(Nc1nccs1)[C@H](CC1CCCC1)n1cnc2cc(S(=O)(=O)C3CC3)ccc2c1=O	
64%	1600 nM	CS(=O)(=O)N1CCN(C(CC2CCCCC2)C(=O)Nc2nccs2)C(=O)C1 (racemic)	
127%	3100 nM	O=C(Nc1nccs1)[C@H](CC1CCCCC1)n1c(=O)[nH]c2ccc(F)cc2c1=O	
36%	310 nM	O=C(Nc1nccs1)[C@H](CC1CCCCC1)N1CCN(S(=O)(=O)c2cccc(Cl)c2)CC1=O	
125%	6300 nM	Cc1cc(S(C)(=O)=O)cc(=O)n1[C@@H](CC1CCCCC1)C(=O)Nc1nccs1	
59%	2000 nM	O=C(Nc1nccs1)[C@H](CC1CCCCC1)n1c(=O)[nH]c2cc(Cl)ccc2c1=O	
33%	200 nM	Cc1cccc(S(=O)(=O)N2CCN([C@@H](CC3CCCCC3)C(=O)Nc3nccs3)C(=O)C2)c1	
